Measurements published in publication PMC2873867 (Journal of inorganic biochemistry, 2009).
Numbering of substitutions follows the chain as printed. Like-named read-outs stand apart in the source and are kept apart here.

Assays:
LYP C129S = molecular target: T1, LYP C129S (Homo sapiens, UniProt Q9Y2R2, C129S); assay: Enzyme inhibition assay; assay type: biochemical; conditions: 5 nM enzyme, 1.5 μM DiFMUP
T1 sequence (Q9Y2R2 24-289 C129S limits assumed): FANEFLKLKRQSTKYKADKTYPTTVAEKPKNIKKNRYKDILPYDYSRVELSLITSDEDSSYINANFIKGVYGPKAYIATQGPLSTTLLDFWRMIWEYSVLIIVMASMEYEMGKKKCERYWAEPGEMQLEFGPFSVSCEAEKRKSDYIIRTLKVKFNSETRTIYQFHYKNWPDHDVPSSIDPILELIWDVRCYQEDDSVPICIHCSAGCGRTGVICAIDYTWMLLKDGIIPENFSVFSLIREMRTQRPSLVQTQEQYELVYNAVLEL
Method in brief: (§1)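 Single-mutant catalytic domains (C129S or C231S) at 5 nM final, each activated 30 min with 0.1 mM DTT. Triplicate kinetic fluorescence (360/455 nm, every 60 s, 30 min), averaged, converted to DiFMU by standard curve.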

LYP C231S = molecular target: T2, LYP C231S (Homo sapiens, UniProt Q9Y2R2, C231S); assay: Enzyme inhibition assay; assay type: biochemical; conditions: 5 nM enzyme, 1.5 μM DiFMUP
T2 sequence (Q9Y2R2 24-289 C231S limits assumed): T1 sequence (Q9Y2R2 24-289 C129S limits assumed) with S106C, C208S
Method in brief: as §1

LYP C129/231S [1] = molecular target: T3, LYP C129/231S (Homo sapiens, UniProt Q9Y2R2, C129S/C231S); assay: Enzyme inhibition assay; assay type: biochemical
T3 sequence (Q9Y2R2 24-289 C129S/C231S limits assumed): T1 sequence (Q9Y2R2 24-289 C129S limits assumed) with C208S
Method in brief: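 LYP C129S/C231S catalytic domain at 20 nM final, preactivated with 0.1 mM DTT for 1 h. Test compound and 1.5 μM DiFMUP added in DMSO (5% final). Fluorescence (ex 360/em 455 nm) read every 60 s for 30 min, in triplicate, averaged, converted to DiFMU via standard curve.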

LYP [2] = molecular target: T4, LYP (Homo sapiens, UniProt Q9Y2R2); assay: Mode of inhibition assay; assay type: biochemical
T4 sequence (Q9Y2R2 24-289 limits assumed): T1 sequence (Q9Y2R2 24-289 C129S limits assumed) with S106C
Method in brief: (§2)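 Catalytic domains (LYP and PTP-PEST 5 nM; LYP C129/231S 20 nM) in pH 6.5 Tris/NaCl/EDTA/DTT/Brij 35 buffer at room temperature. Activity measured across a series of DiFMUP concentrations with no test compound or several fixed test compound concentrations, triplicate at each substrate level. Reciprocal rate plotted against reciprocal substrate concentration for each inhibitor level (Lineweaver–Burk).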

PTP-PEST [3] = molecular target: T5, PTP-PEST (Homo sapiens, UniProt Q05209); assay: Mode of inhibition assay; assay type: biochemical
T5 sequence (Q05209 28-293 limits assumed): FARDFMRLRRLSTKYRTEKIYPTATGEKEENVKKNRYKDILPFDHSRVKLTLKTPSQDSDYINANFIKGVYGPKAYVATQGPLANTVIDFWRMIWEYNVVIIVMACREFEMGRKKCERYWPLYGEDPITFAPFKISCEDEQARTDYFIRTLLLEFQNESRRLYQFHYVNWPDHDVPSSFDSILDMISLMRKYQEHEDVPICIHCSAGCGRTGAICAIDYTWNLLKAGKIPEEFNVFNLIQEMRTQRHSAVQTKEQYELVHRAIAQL
Method in brief: as §2

LYP C129/231S [4] = molecular target: T3, LYP C129/231S; assay: Mode of inhibition assay; assay type: biochemical
Method in brief: as §2

Jurkat TAg cells = assay: Inhibition studies with JTAg cells; assay type: cell-based; conditions: 50 μM, 1 h, western blot
Method in brief: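 Jurkat TAg cells kept in log growth in supplemented RPMI 1640 (10% FBS). 20×10^6 cells treated for 1 h at room temperature with 50 μM test compound or DMSO (<2%), then split and stimulated 2 min with C305 hybridoma supernatant or left unstimulated. NP-40 lysates, Bradford-normalised, run on 10% SDS–PAGE. Blots probed for pLck Y394/Y505, pZAP-70 Y319 and pERK against total-protein controls, developed by ECL.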

LYP [5] = molecular target: T4, LYP; conditions: wild-type LYP; cited from earlier work
PTP-PEST [6] = molecular target: T5, PTP-PEST; conditions: cited from earlier work
HePTP = conditions: cited from earlier work
CD45 = conditions: cited from earlier work
[7] = read-out: Calculated Ki, from Lineweaver-Burk data
[8] = read-out: Estimated Ki from Dixon plot, Ki = -intersection point

What does the source list for `N#CCC[PH](CCC#N)([Au][Cl])c1ccccc1` [Complex 1, bis(cyanoethyl)phenylphosphine–Au(I)–Cl]?
IC50 (LYP C129S): 4 ± 0.2 µM; IC50 (LYP C231S): 4 ± 0.8 µM; IC50 (LYP C129/231S [1]; LYP C129/231S, 20 nM enzyme, 1.5 μM DiFMUP): 40 ± 4 µM; IC50 of LYP C129/231S relative to wild-type LYP and single mutants (LYP C129/231S [1]; fold higher): roughly 10 fold; Mode of inhibition (LYP [2]; Lineweaver-Burk plot): competitive inhibition; Ki (LYP [2]; [7]): 2380 ± 1100 nM; Ki (LYP [2]; [8]): ~1200 nM; Mode of inhibition (PTP-PEST [3]; Lineweaver-Burk plot): competitive inhibition; Ki (PTP-PEST [3]; [7]): 53.3 ± 16.3 µM; Ki (PTP-PEST [3]; [8]): ~80 µM; Mode of inhibition (LYP C129/231S [4]; Lineweaver-Burk plot): mixed-type inhibition; Ki (LYP C129/231S [4]; [7]): 58.6 ± 5.3 µM; Ki (LYP C129/231S [4]; [8]): ~70 µM; Phosphorylation of Lck at Y505 (cellular CD45 inhibition) (Jurkat TAg cells; JTAg cells): no change in phosphorylation levels at position Y505; Phosphorylation of ERK1/2 (Jurkat TAg cells; TCR stimulated JTAg cells): increased phosphorylation levels; Phosphorylation of Lck at Y394 (cellular LYP inhibition) (Jurkat TAg cells; TCR stimulated JTAg cells): increase in phosphorylation at Y394; Phosphorylation of ZAP-70 (Jurkat TAg cells; TCR stimulated JTAg cells): increased phosphorylation levels; IC50 (LYP [5]): 3.5 ± 0.1 µM; IC50 (PTP-PEST [6]): > 80 µM; IC50 (HePTP): > 50 µM; IC50 (CD45): > 70 µM
